Tests used:
[1] = target: T1, Tyrosine-protein phosphatase non-receptor type 1 (Homo sapiens, UniProt P18031); experiment: Inhibition of human recombinant Protein-tyrosine phosphatase 1B.
T1 sequence (P18031 whole entry): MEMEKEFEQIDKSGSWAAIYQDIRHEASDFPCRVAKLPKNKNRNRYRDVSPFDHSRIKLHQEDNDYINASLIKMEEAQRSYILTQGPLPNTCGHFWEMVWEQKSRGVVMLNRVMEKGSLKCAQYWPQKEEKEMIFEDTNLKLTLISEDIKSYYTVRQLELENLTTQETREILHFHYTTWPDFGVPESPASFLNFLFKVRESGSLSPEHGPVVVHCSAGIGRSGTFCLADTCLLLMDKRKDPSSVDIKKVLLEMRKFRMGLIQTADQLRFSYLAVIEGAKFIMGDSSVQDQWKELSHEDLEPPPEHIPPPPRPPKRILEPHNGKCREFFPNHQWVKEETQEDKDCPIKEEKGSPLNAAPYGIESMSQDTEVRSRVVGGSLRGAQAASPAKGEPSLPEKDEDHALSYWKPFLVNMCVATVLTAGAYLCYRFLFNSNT
Summary of the method: (§1)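 Enzyme is a soluble recombinant human PTP1B (residues 1–321). Ki is measured at pH 5.5 with p-nitrophenyl phosphate (pNPP) as substrate.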

[2] = target: T2, Tyrosine-protein phosphatase non-receptor type 2 (Homo sapiens, UniProt P17706); experiment: Inhibition of T cell protein tyrosine phosphatase (TC-PTP) at pH 7.0; format: single protein
T2 sequence (P17706 whole entry): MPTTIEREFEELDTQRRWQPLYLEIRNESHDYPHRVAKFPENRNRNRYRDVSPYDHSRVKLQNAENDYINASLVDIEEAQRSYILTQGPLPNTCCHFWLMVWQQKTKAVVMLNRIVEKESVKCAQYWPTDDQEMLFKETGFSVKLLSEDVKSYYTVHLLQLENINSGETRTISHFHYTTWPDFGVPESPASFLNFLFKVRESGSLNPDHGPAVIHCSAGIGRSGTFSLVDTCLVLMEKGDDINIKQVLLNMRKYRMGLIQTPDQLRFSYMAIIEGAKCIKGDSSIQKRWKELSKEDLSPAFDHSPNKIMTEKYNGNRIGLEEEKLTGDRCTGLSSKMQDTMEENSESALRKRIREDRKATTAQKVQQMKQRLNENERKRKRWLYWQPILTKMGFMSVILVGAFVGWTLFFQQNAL
Summary of the method: (§2)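 Ki from a pNPP hydrolysis assay with recombinant TC-PTP, run at pH 7.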

[3] = target: T1, Tyrosine-protein phosphatase non-receptor type 1; experiment: Inhibitory effect against recombinant human protein-tyrosine phosphatase 1B (PTP1B), using p-nitrophenyl phosphate substrate at pH 5.5.
[4] = target: Receptor-type tyrosine-protein phosphatase alpha (Homo sapiens, UniProt P18433); experiment: Inhibitory effect against human protein-tyrosine phosphatase alpha (PTPalpha), using p-nitrophenyl phosphate substrate at pH 5.5.
Summary of the method: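 Ki from pNPP hydrolysis assays at pH 5.5 with recombinant PTPα or LAR.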

[5] = target: Receptor-type tyrosine-protein phosphatase F (Homo sapiens, UniProt P10586); experiment: Inhibitory effect against protein-tyrosine phosphatase Lar, using p-nitrophenyl phosphate as substrate at pH 5.5.
[6] = target: T1, Tyrosine-protein phosphatase non-receptor type 1; experiment: Inhibitory effect against recombinant human PTP1B (Protein Tyrosine phosphatase 1B) using p-nitrophenyl phosphate substrate at pH 5.5; summary of the method: as §1
[7] = Oral bioavailability; format: ADME, organism-based; details: eutheria, in vivo, read-out: f (po)
[8] = Pharmacokinetic Parameter clearance was reported for Protein Tyrosine Phosphatase 1B; format: ADME, organism-based; details: in vivo
[9] = Pharmacokinetic Parameter t1/2 was reported for Protein Tyrosine Phosphatase 1B; format: ADME, organism-based; details: in vivo
[10] = target: T2, Tyrosine-protein phosphatase non-receptor type 2; experiment: Inhibitory effect against inhibitory effect against T cell protein tyrosine phosphatase (TC-PTP) using p-nitrophenyl phosphate as substrate at pH 7.0; summary of the method: as §2
[11] = target: T1, Tyrosine-protein phosphatase non-receptor type 1; experiment: Inhibitory effect against recombinant human Protein-tyrosine phosphatase 1B (PTP1B) using p-nitrophenyl phosphate substrate at pH 5.5;ND is not determined; summary of the method: as §1
[12] = Pharmacokinetic Parameter half life was reported for Protein Tyrosine Phosphatase 1B; format: ADME, organism-based; details: in vivo
[13] = Pharmacokinetic Parameter Vss was reported for Protein Tyrosine Phosphatase 1B; format: ADME, organism-based; details: in vivo; read-out: Vss

Chain of Receptor-type tyrosine-protein phosphatase F (P10586 whole entry): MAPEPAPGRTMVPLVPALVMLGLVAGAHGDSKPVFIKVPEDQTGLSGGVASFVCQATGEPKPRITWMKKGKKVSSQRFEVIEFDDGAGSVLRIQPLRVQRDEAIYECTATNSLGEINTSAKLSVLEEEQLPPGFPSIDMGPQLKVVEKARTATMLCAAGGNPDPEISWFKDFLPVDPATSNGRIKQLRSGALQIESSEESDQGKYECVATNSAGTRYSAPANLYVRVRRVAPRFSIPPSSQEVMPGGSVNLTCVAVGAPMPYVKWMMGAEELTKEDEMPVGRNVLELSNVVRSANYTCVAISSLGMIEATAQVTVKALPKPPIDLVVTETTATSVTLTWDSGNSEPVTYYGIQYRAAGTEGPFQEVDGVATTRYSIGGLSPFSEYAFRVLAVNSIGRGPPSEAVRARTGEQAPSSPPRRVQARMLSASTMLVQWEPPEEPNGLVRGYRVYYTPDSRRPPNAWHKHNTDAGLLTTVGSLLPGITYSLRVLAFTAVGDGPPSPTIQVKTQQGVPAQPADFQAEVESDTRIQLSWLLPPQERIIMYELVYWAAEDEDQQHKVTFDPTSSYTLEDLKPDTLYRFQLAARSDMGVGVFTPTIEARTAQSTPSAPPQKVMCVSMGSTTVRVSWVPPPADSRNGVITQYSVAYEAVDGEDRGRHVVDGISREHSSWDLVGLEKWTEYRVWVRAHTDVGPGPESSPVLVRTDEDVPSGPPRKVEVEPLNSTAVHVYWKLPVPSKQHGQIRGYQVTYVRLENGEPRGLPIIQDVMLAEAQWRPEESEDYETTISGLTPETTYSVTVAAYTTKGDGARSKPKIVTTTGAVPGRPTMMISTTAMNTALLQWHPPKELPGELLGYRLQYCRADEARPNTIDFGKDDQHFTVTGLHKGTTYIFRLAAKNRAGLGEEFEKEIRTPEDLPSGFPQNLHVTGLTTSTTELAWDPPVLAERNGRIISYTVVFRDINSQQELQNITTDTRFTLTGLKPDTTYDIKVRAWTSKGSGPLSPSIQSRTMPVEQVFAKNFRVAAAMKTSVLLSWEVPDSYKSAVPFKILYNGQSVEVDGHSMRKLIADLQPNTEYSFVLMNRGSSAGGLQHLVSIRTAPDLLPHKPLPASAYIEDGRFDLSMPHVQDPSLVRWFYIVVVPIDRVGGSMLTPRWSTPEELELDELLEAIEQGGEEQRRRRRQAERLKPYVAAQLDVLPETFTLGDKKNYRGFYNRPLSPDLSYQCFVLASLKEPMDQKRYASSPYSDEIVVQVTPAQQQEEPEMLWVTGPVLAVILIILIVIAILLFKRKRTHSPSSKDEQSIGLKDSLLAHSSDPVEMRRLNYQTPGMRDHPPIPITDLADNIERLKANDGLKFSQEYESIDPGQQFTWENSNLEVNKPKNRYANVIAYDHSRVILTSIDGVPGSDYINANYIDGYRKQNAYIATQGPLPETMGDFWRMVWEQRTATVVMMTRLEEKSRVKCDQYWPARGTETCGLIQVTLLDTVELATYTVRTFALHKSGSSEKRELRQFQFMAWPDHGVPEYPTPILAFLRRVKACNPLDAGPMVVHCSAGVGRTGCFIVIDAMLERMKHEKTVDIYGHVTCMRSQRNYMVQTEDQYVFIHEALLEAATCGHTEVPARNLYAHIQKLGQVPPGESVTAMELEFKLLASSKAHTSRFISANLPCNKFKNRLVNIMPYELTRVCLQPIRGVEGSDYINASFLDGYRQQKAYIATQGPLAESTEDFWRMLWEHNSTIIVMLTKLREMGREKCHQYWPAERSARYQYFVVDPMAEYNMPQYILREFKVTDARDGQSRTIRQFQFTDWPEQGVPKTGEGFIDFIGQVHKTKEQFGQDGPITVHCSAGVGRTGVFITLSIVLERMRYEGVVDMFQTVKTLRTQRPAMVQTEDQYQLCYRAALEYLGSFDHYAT
Chain of Receptor-type tyrosine-protein phosphatase alpha (P18433 whole entry): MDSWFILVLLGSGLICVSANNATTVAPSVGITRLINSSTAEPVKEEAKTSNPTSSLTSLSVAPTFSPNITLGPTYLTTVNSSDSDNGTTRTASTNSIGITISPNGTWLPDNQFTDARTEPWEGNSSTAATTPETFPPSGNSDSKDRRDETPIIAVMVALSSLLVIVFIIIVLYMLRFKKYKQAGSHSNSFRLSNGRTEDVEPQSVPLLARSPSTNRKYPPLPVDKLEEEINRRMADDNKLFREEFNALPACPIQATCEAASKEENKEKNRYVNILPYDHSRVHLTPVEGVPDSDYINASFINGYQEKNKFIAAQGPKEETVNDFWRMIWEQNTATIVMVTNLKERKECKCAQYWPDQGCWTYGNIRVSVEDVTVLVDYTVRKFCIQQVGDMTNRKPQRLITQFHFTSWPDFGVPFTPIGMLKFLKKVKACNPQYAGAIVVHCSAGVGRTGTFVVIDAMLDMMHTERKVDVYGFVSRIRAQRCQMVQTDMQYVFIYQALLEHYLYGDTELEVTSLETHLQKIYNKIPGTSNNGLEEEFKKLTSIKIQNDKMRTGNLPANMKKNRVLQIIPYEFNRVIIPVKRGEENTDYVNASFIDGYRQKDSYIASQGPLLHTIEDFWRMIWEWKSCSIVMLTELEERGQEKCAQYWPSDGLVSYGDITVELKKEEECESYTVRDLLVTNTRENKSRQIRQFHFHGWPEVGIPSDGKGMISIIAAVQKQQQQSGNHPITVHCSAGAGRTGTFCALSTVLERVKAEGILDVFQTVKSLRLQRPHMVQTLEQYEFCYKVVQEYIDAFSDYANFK

Row | SMILES | Ki [1] [µM] | Ki [3] [µM] | Ki [4] [µM] | Ki [5] [µM] | other results
1 | O=C(O)C(=O)Nc1sc2c(c1C(=O)O)CCN(Cc1ccc3ccccc3n1)C2 | 29 | 1.8 |  |  | 
2 | O=C(O)C(=O)Nc1sc2c(c1C(=O)O)CCN(CCc1ccccn1)C2 | 12 |  |  |  | Ki [2]: 19 µM
3 | COc1cccc(CN2CCc3c(sc(NC(=O)C(=O)O)c3C(=O)O)C2)c1 | 8.3 | 0.7 |  |  | 
4 | O=C1CCc2c(sc(NC(=O)C(=O)O)c2C(=O)O)C1 |  | 1.3 | 52 |  | 
5 | O=C(O)C(=O)Nc1sc2c(c1C(=O)O)CCN(CCC(c1ccccc1)c1ccccc1)C2 | 5.9 |  |  |  | 
6 | O=C(O)C(=O)Nc1sc2c(c1C(=O)O)CCN(Cc1ccncc1)C2 | 12 | 1.1 |  |  | 
7 | O=C(O)COc1ccc(-c2cc(NC(=O)C(=O)O)c(C(=O)O)s2)cc1 |  | 2.5 | 200 | 50 | 
8 | O=C(O)C(=O)Nc1sc2c(c1C(=O)O)CCN(Cc1ccccn1)C2 | 23 | 1 |  |  | Ki [2]: 48 µM
9 | O=C(O)C(=O)Nc1sc2c(c1C(=O)O)CCN(CCc1ccc(OCc3ccccc3)cc1)C2 | 15 |  |  |  | Ki [2]: 10 µM
10 | O=C(O)C(=O)Nc1cc(-c2ccc(Oc3ccccc3)cc2)sc1C(=O)O |  | 26 | 93 |  | 
11 | O=C(O)C(=O)Nc1sc2c(c1C(=O)O)CCOC2 |  |  | 170 |  | bioavailability [7]: 85%; clearance [8]: 17 mL/min/kg; half-life [9]: 1.3 h
12 | O=C(O)C(=O)Nc1sc2c(c1C(=O)O)CCN(Cc1ccccc1)C2 | 14 | 1 |  |  | Ki [2]: 24 µM
13 | O=C(O)C(=O)Nc1sc2c(c1C(=O)O)CCN(Cc1ccc3ccccc3c1)C2 | 42 |  |  |  | Ki [10]: 34 µM
14 | O=C(O)C(=O)Nc1cscc1C(=O)O |  |  |  |  | Ki [11]: 75 µM
15 | O=C(O)C(=O)Nc1sc2c(c1C(=O)O)CCN(CCc1cccc3ccccc13)C2 | 11 |  |  |  | Ki [2]: 11 µM
16 | O=C(O)C(=O)Nc1sc2c(c1C(=O)O)CCN(CCc1ccc(-c3ccccc3)cc1)C2 | 8 |  |  |  | Ki [2]: 12 µM

Row | SMILES | Ki [1] [µM] | Ki [3] [µM] | Ki [4] [µM] | Ki [5] [µM] | other results
17 | O=C(O)C(=O)Nc1sc2c(c1C(=O)O)CCC(O)C2 (stereo not drawn) |  | 2 | 215 |  | 
18 | O=C(O)C(=O)Nc1sc2c(c1C(=O)O)CCNC2 | 4.7 | 0.29 |  |  | bioavailability [7]: 56%; clearance [8]: 6.4 mL/min/kg; half-life [12]: 2.8 h; Ki [2]: 9.4 µM; Vd [13]: 0.9 L/kg
19 | O=C(O)C(=O)Nc1sc2c(c1C(=O)O)CC[S+]([O-])C2 (stereo not drawn) |  | 5.1 | 363 |  | 
20 | O=C(O)C(=O)Nc1sc2c(c1C(=O)O)CCSC2 |  | 8.3 | 100 |  | 
21 | O=C(O)C(=O)Nc1sc2c(c1C(=O)O)CCN(Cc1cccnc1)C2 | 12 | 0.9 |  |  | 
22 | CC(C)Cc1ccc(-c2cc(NC(=O)C(=O)O)c(C(=O)O)s2)cc1 |  | 13 | 100 | 50 | 
23 | CN(C(=O)C(=O)O)c1ccccc1C(=O)O |  | 1100 | > 2000 | > 2000 | 
24 | O=C(O)C(=O)Nc1sc2c(c1C(=O)O)CCN(CCc1ccsc1)C2 | 9 |  |  |  | Ki [2]: 12 µM
25 | O=C(O)C(=O)Nc1sc2c(c1C(=O)O)CCN(CCc1ccncc1)C2 | 8.7 |  |  |  | Ki [2]: 13 µM
26 | O=C(O)C(=O)Nc1sc2c(c1C(=O)O)CCS(=O)(=O)C2 |  | 6.1 | 322 |  | 
27 | O=C(O)C(=O)Nc1cc(-c2ccc(OCc3ccccc3)cc2)sc1C(=O)O |  | 16 | 65 |  | 
28 | O=C(O)C(=O)Nc1sc2c(c1C(=O)O)CCN(CCc1ccccc1OCc1ccccc1)C2 | 16 |  |  |  | Ki [2]: 17 µM
29 | O=C(O)C(=O)Nc1ccc(-c2ccccc2)cc1C(=O)O |  | 14 | 280 | 700 | 
30 | COc1ccc(-c2cc(NC(=O)C(=O)O)c(C(=O)O)s2)cc1OC |  | 25 | 980 |  | 
31 | O=C(O)C(=O)Nc1sc2c(c1C(=O)O)CCN(CCCc1ccccc1)C2 | 7.3 |  |  |  | Ki [2]: 12 µM

Continued, in another order:

Row | Ki [1] [µM] | Ki [3] [µM] | Ki [4] [µM] | Ki [5] [µM] | SMILES | other results
32 | 11 | 1 |  |  | CN1CCc2c(sc(NC(=O)C(=O)O)c2C(=O)O)C1 | Ki [2]: 22 µM
33 |  | 13 | 250 | 90 | O=C(O)C(=O)Nc1cc(-c2ccccc2)sc1C(=O)O | 
34 |  | 12 | 320 | 400 | O=C(O)C(=O)Nc1sc2c(c1C(=O)O)CCCCC2 | 
35 |  |  | 290 | 410 | O=C(O)C(=O)Nc1sc2c(c1C(=O)O)CCCC2 | 
36 |  | 160 | 1000 | > 2000 | O=C(O)C(=O)Nc1cnccc1C(=O)O | 
37 |  | 11 | 200 | 90 | O=C(O)C(=O)Nc1cc(-c2ccsc2)sc1C(=O)O | 
38 |  |  | > 2000 | > 2000 | Cc1cccc(C(=O)O)c1NC(=O)C(=O)O | Ki [6]: 1100 µM
39 |  | 12 | 530 |  | COc1cccc(-c2cc(NC(=O)C(=O)O)c(C(=O)O)s2)c1 | 
40 |  |  | 870 | > 2000 | O=C(O)C(=O)Nc1ccccc1C(=O)O | 
41 |  | 12 | 340 | 900 | O=C(O)C(=O)Nc1sc2c(c1C(=O)O)CCC2 | 
42 |  | 8 | 1790 |  | COc1cc(OC)cc(-c2cc(NC(=O)C(=O)O)c(C(=O)O)s2)c1 | 
43 |  | 6.1 | 250 | 113 | Nc1cccc(-c2cc(NC(=O)C(=O)O)c(C(=O)O)s2)c1 | 
44 |  | 10 | 100 | 160 | O=C(O)C(=O)Nc1cc(-c2ccc(Cl)cc2)sc1C(=O)O | 
45 |  | 2000 | > 2000 | 2000 | Cc1csc(C(=O)O)c1NC(=O)C(=O)O | 
46 |  | 4.7 | 700 | 165 | O=C(O)C(=O)Nc1cc(-c2cccc([N+](=O)[O-])c2)sc1C(=O)O | 
47 |  | 37 | > 2000 | 2000 | O=C(O)C(=O)Nc1ccsc1C(=O)O | 
48 |  | 9 | 150 |  | COc1ccc(-c2cc(NC(=O)C(=O)O)c(C(=O)O)s2)cc1 | 
49 |  |  | 89 | 420 | O=C(O)C(=O)Nc1ccc(I)cc1C(=O)O | Ki [6]: 14 µM
50 |  | 1700 | > 2000 | > 2000 | Cc1cccc(NC(=O)C(=O)O)c1C(=O)O | 
51 |  | 4.5 | 210 |  | O=C(O)C(=O)Nc1cc(-c2ccc(O)cc2)sc1C(=O)O | 
52 |  | 18 | 800 | 550 | O=C(O)C(=O)Nc1ccc2cc[nH]c2c1C(=O)O | 
53 |  | 8 | 180 | 450 | O=C(O)C(=O)Nc1cc2[nH]ccc2cc1C(=O)O | 
54 |  | 108 |  | > 2000 | O=C(O)C(=O)Nc1sccc1C(=O)O | 
55 |  | 8 | 210 | 110 | O=C(O)C(=O)Nc1cc(-c2ccc(F)cc2)sc1C(=O)O | 

From ChEMBL document CHEMBL1135823, “Discovery and SAR of a novel selective and orally bioavailable nonpeptide classical competitive inhibitor class of protein-tyrosine phosphatase 1B” (J Med Chem, 2002)
